{"data": "Published values of several laboratories", "CYP2D6": "Cytochrome P450 2D6 (CYP2D6, Homo sapiens, UniProt P10635)"}
{"SMILES": "COC(=O)C1CCN(C(=O)c2ccc(NCc3cnc4nc(N)nc(N)c4n3)cc2)CC1", "tested on": "CYP2D6", "assay": "enzyme activity, inhibitor, luciferase", "conditions": "10 µM", "measurement": "inhibition", "value": "-27.7%"}
{"SMILES": "CCC[C@@](N)(CO)CCc1ccc(OCCCCCC(C)C)cc1", "tested on": "CYP2D6", "assay": "enzyme activity, inhibitor", "measurement": "IC50", "value": "32 µM"}
{"SMILES": "Cc1ncc(C)n2nc(/C=C/c3nc(N4CCCC4)cc(N4CCOCC4)n3)nc12", "system": "male beagle dog, plasma", "conditions": "oral, 0.3 mg/kg", "measurement": "half-life", "value": "3.7 h"}
{"SMILES": "C=C[C@H]1C[N@@]2CC[C@H]1C[C@@H]2[C@@H](O)c1ccnc2ccc(OC)cc12", "tested on": "CYP2D6", "assay": "enzyme activity, inhibitor", "system": "human, liver microsomes", "conditions": "10 µM", "measurement": "inhibition", "value": "87%"}
{"SMILES": "N=c1c2c(-c3ccccc3)c(-c3ccccc3)n(Cc3ccccc3)c2ncn1[C@H]1CC[C@H](O)CC1", "system": "male beagle dog, plasma", "conditions": "intravenous, 0.5 mg/kg, single dose", "measurement": "Vd", "value": "15.9 L/kg"}
{"SMILES": "CN[C@@H](C)C(=O)N[C@H]1CN(C(=O)CC(C)C)CC[C@H]2CC[C@@H](C(=O)NC(c3ccccc3)c3ccccc3)N2C1=O", "system": "beagle dog, plasma", "conditions": "oral, 10 mg/kg", "measurement": "half-life", "value": "27 h"}
{"SMILES": "COC(=O)C1CCN(C(=O)c2ccc(N(C)Cc3cnc4nc(N)nc(N)c4n3)cc2)CC1", "tested on": "CYP2D6", "assay": "enzyme activity, inhibitor, luciferase", "conditions": "10 µM", "measurement": "inhibition", "value": "-32.7%"}
{"SMILES": "O=C[C@H](C[C@@H]1CCNC1=O)NC(=O)[C@H](CC1CCCCC1)NC(=O)c1cc2ccccc2[nH]1", "system": "dog, plasma", "conditions": "intravenous, 8 mg/kg", "measurement": "AUC", "value": "14500 ng·h/mL"}
